Reference: ChEMBL document CHEMBL1137746, “New insights into the antioxidant activity of hydroxycinnamic acids: Synthesis and physicochemical characterization of novel halogenated derivatives” (Eur J Med Chem, 2009)

Tests used:
[1] = ABTS radical scavenging activity assessed as Trolox equivalent antioxidant capacity at 50 uM by spectrophotometric analysis; assay type: physicochemical
Procedure, shortened: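 ABTS•+ generated from 7 mM ABTS in water with 2.45 mM potassium persulfate, kept dark at room temperature 12–16 h. Ethanolic compound solutions added to 180 µL radical solution; absorbance followed over 20 min. Blank control set as 100% radical. Triplicate. TE = (A_control − A_test)/(A_control − A_trolox); Trolox reference.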

[2] = DPPH radical scavenging activity assessed as Trolox equivalent antioxidant capacity at 50 uM after 40 mins; assay type: functional
Procedure, shortened: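 DPPH in ethanol; decrease in absorbance at 517 nm measured. Blank was ethanol; control was DPPH solution in ethanol. Triplicate. Trolox used as reference; TE = (A_control − A_test)/(A_control − A_trolox), A_control being DPPH solution without sample.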

[3] = Octanol-water partition coefficient, log P of the compound

Work on CCOC(=O)/C=C/c1cc(O)c(O)c(Br)c1 yielded an Activity [1] of 2.527, an Activity [2] of 0.938 and a logP [3] of 2.58.

In the case of COc1cc(/C=C/C(=O)O)cc(Br)c1O, the Activity [1] is reported as 2.554, the Activity [2] is reported as 0.808 and the logP [3] is reported as 2.25.

O=C(O)/C=C/c1cc(O)c(O)c(Br)c1 gave an Activity [1] of 2.496, an Activity [2] of 1.01 and a logP [3] of 1.98.

CCOC(=O)/C=C/c1cc(Br)c(O)c(OC)c1 showed an Activity [1] of 2.558, an Activity [2] of 0.558 and a logP [3] of 2.85.

In the case of O=C(O)/C=C/c1ccc(O)c(O)c1 [CAFFEIC ACID], the Activity [1] is reported as 2.538 and the Activity [2] is reported as 0.978.

Compound CCOC(=O)/C=C/c1ccc(O)c(O)c1 [ETHYL CAFFEATE] has an Activity [1] of 2.558, an Activity [2] of 0.877 and a logP [3] of 1.75.

For CCOC(=O)/C=C/c1ccc(O)c(OC)c1 [ETHYL FERULATE], the Activity [1] was 2.538, the Activity [2] was 0.593 and the logP [3] was 2.02.

With COc1cc(/C=C/C(=O)O)ccc1O [FERULATE] the Activity [1] was 2.534, the Activity [2] was 0.781 and the logP [3] was 1.42.

For COc1cc(/C=C/C(=O)O)cc(OC)c1O [SINAPINATE], the Activity [1] was 2.538 and the Activity [2] was 0.862.
